Assay results from article PMC6843717 (ACS Omega, 2019).
Where “and” joins values, the source holds several entries; their conditions need not be identical. Equal values may be shown once. Marks after values point to notes of the source that are not given here.

Assays:
[1] = cited from earlier work
[2] = Plasma pharmacokinetics after single IP or PO dose; assay type: in vivo, Balb/c mice
Outline: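 Female BALB/c mice, 4–5 weeks old, acclimated 1 week. Single 10 mg/kg dose (0.1 mL in 12.5% ethanol/12.5% cremophor/75% PBS, pH 7.4), IP or oral gavage. Five mice per time point (0.08–12 h) bled by cardiac puncture into citrate. Plasma protein-precipitated and analysed by SFC-MS/MS (ESI+, m/z 339.1→179.9). λz by terminal log-linear regression; relative bioavailability PO vs IP.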

[3] = Tissue distribution after single IP or PO dose; assay type: in vivo, BALB/c mice; details: for MRT inf / Vd/F / concentration at 30 min / half-life / k el / tissue uptake / Tmax: 10 mg/kg; for Tmax / AUC0–t / Cl/F: mean ± SEM
Outline: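 Same single 10 mg/kg IP or PO dosing in female BALB/c mice. Liver, heart, spleen, kidneys and lungs taken at 0.17, 0.5, 1 and 3 h (n = 5), saline-flushed and snap-frozen. Tissue homogenized 1:4 w/v in pH 7.4 saline, liquid–liquid extracted with internal standard, quantified by SFC-MS/MS. Localization index = tissue %ID/g over plasma %ID/mL; mean ± SEM.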

[4] = MBQ-167 distribution in mouse mammary tumors; assay type: in vivo, SCID mice; details: 2.5 mg/kg BW 24 h prior to sacrifice, 3-month multiple low-dose regimen
Outline: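 Female SCID mice, 4 weeks old, received 2 × 10^6 GFP-tagged MDA-MB-468 cells into the mammary fat pad. After 1 week, vehicle or 2.5 mg/kg ip was given three times weekly for 3 months. Twenty-four hours after the last dose, five mice per arm got 10 mg/kg 30 min before sacrifice. Tumours were saline-flushed, snap-frozen, homogenized, extracted and quantified by SFC-MS/MS (n = 5).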

[5] = Stability of MBQ-167 in mouse plasma; assay type: physicochemical; details: for postpreparative stability RE%: 8 h; for short term stability RE%: 4 h at benchtop; for freeze–thaw stability RE% / long term stability RE%: −80 °C; for freeze–thaw stability RE%: 3 cycles 24 h
Outline: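 Spiked mouse plasma QCs (calibration 1.5–1000 ng/mL) quantified by SFC-MS/MS after protein precipitation; RE% against nominal. Short-term: 2.5 and 950 ng/mL, 4 h at room temperature. Postpreparative: three QC levels (2.5, 450, 950 ng/mL) held at 4 °C. Long-term: −80 °C for 15 and 134 days. Freeze–thaw: three 24 h cycles at −80 °C.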

[6] = Stability of MBQ-167 in mouse liver; assay type: physicochemical; details: for postpreparative stability RE% / short term stability RE% / freeze–thaw stability RE% / long term stability RE%: liver; for postpreparative stability RE%: 8 h; for short term stability RE%: 3 h in an ice bucket; for freeze–thaw stability RE% / long term stability RE%: −80 °C; for freeze–thaw stability RE%: 3 cycles 24 h; for long term stability RE%: 90 days
Outline: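 Spiked mouse tissue QCs (calibration 10–1000 ng/mL) quantified by SFC-MS/MS; RE% against nominal. Short-term: 15 and 950 ng/mL, 3 h in an ice bucket. Postpreparative: 15, 450 and 950 ng/mL, 8 h at 4 °C. Long-term: −80 °C for 90 days. Freeze–thaw: three 24 h cycles at −80 °C.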

[7] = test system: Cdc42; details: read-out: IC50 for Cdc42 activation; cited from earlier work
[8] = test system: HER2-type mammary fat pad tumor; details: 10 mg/kg BW; immunocompromised mice; cited from earlier work
[9] = female, BALB/c, mouse, plasma, ip, 10 mg/kg
[10] = female, BALB/c, mouse, plasma, po, 10 mg/kg
[11] = plasma, intraperitoneal 10 mg/kg, mean ± SEM
[12] = female, BALB/c, mouse, heart, ip
[13] = female, BALB/c, mouse, heart, po
[14] = female, BALB/c, mouse, kidneys, ip
[15] = female, BALB/c, mouse, kidneys, po
[16] = female, BALB/c, mouse, liver, ip
[17] = female, BALB/c, mouse, liver, po
[18] = female, BALB/c, mouse, lungs, ip
[19] = female, BALB/c, mouse, lungs, po
[20] = female, BALB/c, mouse, spleen, ip
[21] = female, BALB/c, mouse, spleen, po

O=c1cc(CN2CCOCC2)occ1OCCCCCSc1ccnc2cc(C(F)(F)F)ccc12 [EHT1864]
T1/2 ([1]; Rac inhibitor, plasma): 1.65 h

CCn1c2ccccc2c2cc(Nc3ccnc(NCCCN4CCOCC4)n3)ccc21 [EHop-016]
bioavailability (F) ([1]; reported for other anticancer drugs): 40%

CCn1c2ccccc2c2cc(-n3nncc3-c3ccccc3)ccc21 [MBQ-167]
systemic clearance adjusted by F ([2]; PO administration): 136.5 mL/h
clearance ([2]; female, BALB/c, mouse, plasma, 10 mg/kg): ~5 L/h/kg
AUC(0-t) [2, 9]: 1.64 ± 0.291 µg·h/mL
Cmax [2, 9]: 2.97 ± 1.38 µg/mL
MRT inf [2, 9]: 1.9 ± 0.1 h
Tmax [2, 9]: 0.22 ± 0.14 h
concentration at 30 min [2, 9]: 0.84 µg/mL
half-life [2, 9]: 2.17 ± 0.06 h
AUC(0-t) [2, 10]: 0.585 ± 0.15 µg·h/mL
Cmax [2, 10]: 0.619 ± 0.195 µg/mL
MRT inf [2, 10]: 1.9 ± 0.1 h
Tmax [2, 10]: 0.5 h
half-life [2, 10]: 2.6 ± 0.2 h
time to elimination from plasma and tissues ([2]; following administration by both routes): 6 to 8 h
drug remaining in the bloodstream ([2]; from apparent volume of distribution vs blood volume 1.5–2.0 mL): less than 1%
clearance rate as share of liver blood flow in the mouse ([2]; mouse, in vivo): ~85%
F (relative bioavailability) ([2]; oral gavage relative to IP, 10 mg/kg, mean ± SEM): 35% and 35 ± 3%
Cl/F [2, 11]: 129 mL/h and 129 ± 24 mL/h
Kel [2, 11]: 0.320 ± 0.009 h^–^1
Kel ([2]; plasma, oral gavage 10 mg/kg, mean ± SEM): 0.27 ± 0.02 h^–^1
Cl/F ([2]; plasma, oral gavage 10 mg/kg, mean ± SEM, 10 mg/kg): 390 mL/h and 390 ± 111 mL/h
MRT inf [3, 12]: 0.98 ± 0.01 h
Vd/F [3, 12]: 0.334 ± 0.139 L
concentration at 30 min [3, 12]: 797 ng/g
half-life [3, 12]: 0.97 ± 0.12 h
k el [3, 12]: 0.000206 s⁻¹
tissue uptake [3, 12]: 0.4 ± 0.11 %ID/g
Tmax ([3]; female, BALB/c, mouse, heart, ip, Tmax, IP 10 mg/kg): 0.5 h
MRT inf [3, 13]: 1.03 ± 0.05 h
Vd/F [3, 13]: 0.674 ± 0.101 L
half-life [3, 13]: 1.34 ± 0.03 h
k el [3, 13]: 0.000144 s⁻¹
tissue uptake [3, 13]: 0.22 ± 0.03 %ID/g
Tmax ([3]; female, BALB/c, mouse, heart, po, Tmax, PO 10 mg/kg): 0.5 h
MRT inf [3, 14]: 2.12 ± 0.07 h
Vd/F [3, 14]: 0.023 ± 0.012 L
concentration at 30 min [3, 14]: 10500 ng/g
half-life [3, 14]: 1.39 ± 0.08 h
k el [3, 14]: 0.000139 s⁻¹
tissue uptake [3, 14]: 6 ± 1.4 %ID/g
MRT inf [3, 15]: 2.7 ± 0.5 h
Vd/F [3, 15]: 0.188 ± 0.035 L
half-life [3, 15]: 3.4 ± 0.9 h
k el [3, 15]: 6.67e-05 s⁻¹
tissue uptake [3, 15]: 1.6 ± 0.4 %ID/g
MRT inf [3, 16]: 3.56 ± 0.83 h
Vd/F [3, 16]: 0.07 ± 0.009 L
concentration at 30 min [3, 16]: 4560 ng/g
half-life [3, 16]: 2.24 ± 0.81 h
k el [3, 16]: 0.000139 s⁻¹
tissue uptake [3, 16]: 2.3 ± 0.2 %ID/g
Tmax ([3]; female, BALB/c, mouse, liver, ip, Tmax, IP 10 mg/kg): 0.5 h
MRT inf [3, 17]: 5 ± 1 h
Vd/F [3, 17]: 0.135 ± 0.108 L
half-life [3, 17]: 1.9 ± 0.6 h
k el [3, 17]: 0.000119 s⁻¹
tissue uptake [3, 17]: 1.6 ± 0.7 %ID/g
Tmax ([3]; female, BALB/c, mouse, liver, po, Tmax, PO 10 mg/kg): 0.5 h
MRT inf [3, 18]: 1.27 ± 0.06 h
Vd/F [3, 18]: 0.201 ± 0.038 L
half-life [3, 18]: 1.84 ± 0.24 h
k el [3, 18]: 0.000108 s⁻¹
tissue uptake [3, 18]: 0.72 ± 0.08 %ID/g
Tmax ([3]; female, BALB/c, mouse, lungs, ip, Tmax, IP 10 mg/kg): 0.5 h
MRT inf [3, 19]: 0.89 ± 0.08 h
Vd/F [3, 19]: 0.01 ± 0.004 L
half-life [3, 19]: 0.89 ± 0.18 h
k el [3, 19]: 0.000242 s⁻¹
tissue uptake [3, 19]: 13 ± 5 %ID/g
Tmax ([3]; female, BALB/c, mouse, lungs, po, Tmax, PO 10 mg/kg): 0.5 h
MRT inf [3, 20]: 2 ± 0.08 h
Vd/F [3, 20]: 0.268 ± 0.135 L
concentration at 30 min [3, 20]: 1620 ng/g
half-life [3, 20]: 1.89 ± 0.11 h
k el [3, 20]: 0.000103 s⁻¹
tissue uptake [3, 20]: 0.81 ± 0.16 %ID/g
MRT inf [3, 21]: 5.7 ± 0.2 h
Vd/F [3, 21]: 0.535 ± 0.042 L
half-life [3, 21]: 11 ± 3 h
k el [3, 21]: 2.22e-05 s⁻¹
tissue uptake [3, 21]: 0.26 ± 0.06 %ID/g
AUC0–t ([3]; heart, IP 10 mg/kg): 0.46 ± 0.14 h %ID/g
Cl/F ([3]; heart, IP 10 mg/kg): 224 ± 66 mL/h
AUC0–t ([3]; heart, PO 10 mg/kg): 0.22 ± 0.03 h %ID/g
Cl/F ([3]; heart, PO 10 mg/kg): 347 ± 44 mL/h
AUC0–t ([3]; kidneys, IP 10 mg/kg): 16.3 ± 7.2 h %ID/g
Cl/F ([3]; kidneys, IP 10 mg/kg): 12 ± 7 mL/h
AUC0–t ([3]; kidneys, PO 10 mg/kg): 2.5 ± 0.9 h %ID/g
Cl/F ([3]; kidneys, PO 10 mg/kg): 51 ± 25 mL/h
AUC0–t ([3]; liver, IP 10 mg/kg): 3.9 ± 1.3 h %ID/g
Cl/F ([3]; liver, IP 10 mg/kg): 31 ± 13 mL/h
AUC0–t ([3]; liver, PO 10 mg/kg): 4 ± 2 h %ID/g
Cl/F ([3]; liver, PO 10 mg/kg): 37 ± 23 mL/h
AUC0–t ([3]; lungs, IP 10 mg/kg): 0.86 ± 0.20 h %ID/g
Cl/F ([3]; lungs, IP 10 mg/kg): 82 ± 26 mL/h
AUC0–t ([3]; lungs, PO 10 mg/kg): 17 ± 7 h %ID/g
Cl/F ([3]; lungs, PO 10 mg/kg): 10 ± 6 mL/h
Tmax ([3]; lungs, PO 10 mg/kg): 0.28 ± 0.11 h
AUC0–t ([3]; spleen, IP 10 mg/kg): 1.4 ± 0.5 h %ID/g
Cl/F ([3]; spleen, IP 10 mg/kg): 93 ± 42 mL/h
AUC0–t ([3]; spleen, PO 10 mg/kg): 1.5 ± 0.2 h %ID/g
Cl/F ([3]; spleen, PO 10 mg/kg): 44 ± 16 mL/h
detection of MBQ-167 in tumor [4]: not detected
stability in plasma (±15% RSD, RE) ([5]; incubation at ambient temperature for four hours): stable
postpreparative stability in autosampler conditions ([5]; plasma, 4 °C): 8 h
long-term stability at −80 °C ([5]; plasma, high drug concentration): 134 days
long-term stability at −80 °C ([5]; plasma, low drug concentration): 15 days
postpreparative stability RE% ([5]; plasma, spiked 2.5 ng/mL, 4 °C): 8.0%
short term stability RE% ([5]; plasma, spiked 2.5 ng/mL): 4.0%
freeze–thaw stability RE% ([5]; plasma, spiked 2.5 ng/mL): –2.7%
long term stability RE% ([5]; plasma, spiked 2.5 ng/mL, 15 days): 12.6 ^b %
postpreparative stability RE% ([5]; plasma, spiked 950 ng/mL, 4 °C): 15.2%
short term stability RE% ([5]; plasma, spiked 950 ng/mL): –0.5%
freeze–thaw stability RE% ([5]; plasma, spiked 950 ng/mL): –1.2%
long term stability RE% ([5]; plasma, spiked 950 ng/mL, 134 days): –1.0 ^d %
freeze–thaw stability ([5]; plasma, three freeze–thaw cycles lasting 24 h): stable
stability in tissues ([6]; incubation in an ice bucket for 3 h): stable
postpreparative stability RE% ([6]; spiked 15 ng/mL, 4 °C): –15%
short term stability RE% ([6]; spiked 15 ng/mL): 0.1%
freeze–thaw stability RE% ([6]; spiked 15 ng/mL): 1.5%
long term stability RE% ([6]; spiked 15 ng/mL): 6.5%
postpreparative stability RE% ([6]; spiked 950 ng/mL, 4 °C): –6.7%
short term stability RE% ([6]; spiked 950 ng/mL): –12.2%
freeze–thaw stability RE% ([6]; spiked 950 ng/mL): –3.2%
long term stability RE% ([6]; spiked 950 ng/mL): 9.2%
postpreparative stability in autosampler conditions ([6]; tissues, 4 °C): 8 h
long-term stability at −80 °C ([6]; tissues, both low and high concentrations of quality control samples): 90 days
freeze–thaw stability ([6]; tissues, three freeze–thaw cycles lasting 24 h): stable
reduction of HER2-type mammary fat pad tumor growth [8]: ~90%
reduction of metastasis [8]: ~90% and ~99%
